The values below come from ChEMBL document CHEMBL4052633, “Cinnamoylated chloroquine analogues: A new structural class of antimalarial agents” (Eur J Med Chem, 2017).

In data set [1] the test system is Plasmodium falciparum. Kind of data set: Antimalarial activity against chloroquine sensitive Plasmodium falciparum 3D7 after 72 hrs by SYBR green 1 dye based fluorescence assay. Format: functional. The conditions noted are these: for pIC50: Plasmodium falciparum, 3D7, 72 h, read-out: IC50. Put shortly: (§1)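 Compounds dissolved in DMSO at 5 mg/mL (stock), then two-fold serial dilutions. Lysis buffer with 2x SYBR Green-I was added for 1 h at 37 °C. Fluorescence read at 485/530 nm. IC50 by logit regression of dose-response curves, triplicate.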

The subject of data set [2] is Plasmodium falciparum. Kind of data set: Antimalarial activity against chloroquine resistant Plasmodium falciparum K1 after 72 hrs by SYBR green 1 dye based fluorescence assay. The conditions noted are these: for pIC50: Plasmodium falciparum, K1, 72 h, read-out: IC50. The data set is classed as functional. Put shortly: as §1
Data set [3] is described as follows: (§2) Cytotoxicity against African green monkey Vero cells after 72 hrs by MTT assay. Format: cell-based. The conditions noted are these: chlorocebus sabaeus, Vero cells. Summed up:
(§3)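 Vero monkey kidney cells were exposed to a dilution series of test agents for 72 hour, with MTT as the detection reagent (modified Mosmann method). CC50 was derived by nonlinear regression of dose-response curves. Triplicate experiments.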
In general terms: Tetrazolium dyes change colour on reduction, which living cells bring about.

Data set [4] can be described thus: Selectivity index, ratio of CC50 for African green monkey Vero cells to IC50 for chloroquine sensitive Plasmodium falciparum 3D7. Format: toxicity. The conditions noted are these: for selectivity ratio: Vero cells, read-out: Ratio CC50/IC50; for Ratio CC50/IC50: vero. Summed up: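 SI was computed as Vero CC50 (72 hour MTT, nonlinear regression) divided by the 3D7 IC50. SYBR Green-I lysis buffer was added for 1 hour, and fluorescence was read at 485/530 nm. Logit regression gave IC50.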

The subject of data set [5] is Vero. The description is as §2. Format: cell-based. The conditions noted are these: chlorocebus sabaeus, vero, 72 h. Put shortly: as §3

pIC50: −log10 of the molar value.

What is called pIC50 is the IC50 on a negative log10 scale, so that one unit is a factor of ten. A word on the CC50: it is the concentration that lowers cell viability or growth by half. Consider `CC(=O)c1ccccc1OCC(=O)NCCNc1ccnc2cc(Cl)ccc12`, for which the figures for the negative logarithm of the IC50 (pIC50) in data set [1] and in data set [2] were 7.98 and 5.89, respectively. For the same molecule, in data set [3], the midpoint of cytotoxicity, the CC50 at 72 h, lay at 106 µM. Besides, in data set [4], the selectivity ratio turned out to be 10200.
For `COc1ccc(/C=C/C(=O)c2ccc(OCC(O)CNCCNc3ccnc4cc(Cl)ccc34)cc2)cc1OC` (stereo unspecified), in that order: 7.10, 6.64, 10.2 µM and 128.
Take `Cc1ccc(/C=C/C(=O)NCCNc2ccnc3cc(Cl)ccc23)cc1`: the pIC50 in data set [1] was 7.66; in data set [2] it was 7.32. This molecule also came in with a CC50 at 72 h in data set [3] of 4 µM. Also, the selectivity ratio in data set [4] is 182.
For `COc1ccc(/C=C/C(=O)c2ccccc2OCC(=O)NCCNc2ccnc3cc(Cl)ccc23)cc1OC`, in that order: 7.02, 6.87, 5.31 µM and 55.3.
Turning to `COc1ccc(/C=C/C(=O)NCCNc2ccnc3cc(Cl)ccc23)cc1OC`, the pIC50 in data set [1] was 7.85; in data set [2], 6.80. Further, the midpoint of cytotoxicity in data set [3], the CC50 at 72 h, lay at 5.6 µM. The selectivity ratio in data set [4] worked out at 396.
For `COc1ccc(/C=C/C(=O)c2ccccc2OCC(=O)NCCNc2ccnc3cc(Cl)ccc23)cc1`, in that order: 6.87, 6.83, 25 µM and 186.
As for `COc1cc(/C=C/C(=O)c2ccc(OCC3CO3)cc2)cc(OC)c1OC` (stereo unspecified), the cytotoxic concentration (CC50) entry in data set [5] is recorded as “Non-Toxic”. Moreover, the “Ratio CC50/IC50” value in data set [4] is “Not Active”.
Regarding `COc1cc(OC)c(OC)cc1/C=C/C(=O)c1ccccc1OCC(=O)NCCNc1ccnc2cc(Cl)ccc12`, the negative-log IC50 (pIC50) is 7.03 in data set [1] and 6.79 in data set [2]. This molecule also displayed a CC50 at 72 h in data set [3] of 12.2 µM. For the same molecule, the selectivity ratio in data set [4] came out at 130.
With `O=C(COc1ccccc1C(=O)/C=C/c1ccc(Cl)cc1)NCCNc1ccnc2cc(Cl)ccc12`, the pIC50 in data set [1] is 6.59; in data set [2], 6.60. Further, the CC50 at 72 h in data set [3] turned out to be 4.98 µM. Further, in data set [4], the selectivity ratio turned out to be 19.5.
For `COc1cc(/C=C/C(=O)c2ccc(OCC(O)CNCCNc3ccnc4cc(Cl)ccc34)cc2)cc(OC)c1OC` (stereo unspecified) the same measures were 7.87, 6.10, 1.91 µM and 142.
For `COc1cc(/C=C/C(=O)c2ccccc2OCC(=O)NCCNc2ccnc3cc(Cl)ccc23)cc(OC)c1OC`, in that order: 7.16, 6.65, 3.92 µM and 56.7.
For `O=C(/C=C/c1ccco1)NCCNc1ccnc2cc(Cl)ccc12` the same measures were 7.03, 6.99, 629 µM and 6700.
On to `COc1cc(OC)c(OC)cc1/C=C/C(=O)NCCNc1ccnc2cc(Cl)ccc12`, for which the values for the pIC50 in data set [1] and in data set [2] were 7.67 and 6.85, respectively. In data set [3], the CC50 at 72 h was 16.1 µM. Moreover, in data set [4], the selectivity ratio turned out to be 756.
For `COc1ccc(/C=C/C(=O)NCCNc2ccnc3cc(Cl)ccc23)cc1`, in that order: 7.87, 7.23, 20.6 µM and 1530.
Take `COc1cc(/C=C/C(=O)c2ccc(OCC(O)CNc3ccc4c(c3)OCO4)cc2)cc(OC)c1OC` (stereo unspecified): the IC50 result in data set [1] and in data set [2] was “Not Active” in each case. Besides, in data set [5], the CC50 entry is “Non-Toxic”. The “Ratio CC50/IC50” value in data set [4] is reported as “Not Active”.
Take `COc1ccc(/C=C/C(=O)c2ccc(OCC(O)CNCCNc3ccnc4cc(Cl)ccc34)cc2)cc1` (stereo unspecified): the pIC50 in data set [1] is 7.33; in data set [2], 6.05. The molecule further registered a CC50 at 72 h in data set [3] of 8.03 µM. Moreover, the selectivity ratio in data set [4] was found to be 170.
With `O=C(/C=C/c1ccc(Cl)cc1)NCCNc1ccnc2cc(Cl)ccc12`, the pIC50 in data set [1] is 7.71; in data set [2], 7.36. In data set [3], this molecule showed a CC50 at 72 h of 6.93 µM. The selectivity ratio in data set [4] is 357.
